Experimental data from different studies.
Compare with care: the assays were run in different laboratories.
CTSL: Procathepsin L (CTSL, Homo sapiens, UniProt P07711)
XDH: Xanthine dehydrogenase/oxidase (XDH, Bos taurus, UniProt P80457)

COc1cc(Nc2ncc(F)c(Nc3ccc4c(n3)NC(=O)C(C)(C)O4)n2)cc(OC)c1OC — inhibition (Mitogen-activated protein kinase kinase kinase kinase 5 (MAP4K5, Homo sapiens, UniProt Q9Y4K4); binding; competition with immobilised ligand; 10 µM): 16%
O=C(Oc1cncc(Cl)c1)c1cc2c(Cl)cc(Cl)cc2[nH]1 — inhibition (CTSL; enzyme activity; inhibitor; 10 µM): 14%
C#Cc1n[nH]c2c(-c3cn([C@@H](C)c4ccccc4)c(=O)[nH]c3=O)cc(F)cc12 — inhibition (Protein kinase C theta type (PRKCQ, Homo sapiens, UniProt Q04759); enzyme activity; inhibitor; 0.1 µM): 10.2%
CCOC(=O)c1ccc(OC(=O)CCCCCNC(=N)N)cc1 — inhibition (CTSL; enzyme activity; inhibitor; 10 µM): 0%
CC(C)Cn1cnc2c(N)nc3ccccc3c21 — inhibition (Alpha-1B adrenergic receptor (Adra1b, Rattus norvegicus, UniProt P15823); ligand displacement; radioligand; 10 µM): 40%
c1ccc(C(NCCNC(c2ccccc2)c2ccccc2)c2ccccc2)cc1 — inhibition (XDH; enzyme activity; inhibitor; 10 µM): 5%
Cn1cc(-c2cc(F)cc(N3CCn4c(cc5c4CCCC5)C3=O)c2CO)cc(Nc2ccc(N3CCN(C4COC4)CC3)cn2)c1=O — inhibition (Sphingosine kinase 2 (SPHK2, Homo sapiens, UniProt Q9NRA0); enzyme activity; inhibitor; 0.1 µM): -10%
CC(C)C[C@H](NC(=O)[C@H]1O[C@@H]1C(=O)O)C(=O)NCCCCN=C(N)N — inhibition (CTSL; enzyme activity; inhibitor; 50 nM): 84%
Cn1cc(-c2cccc(N3CCc4c(sc5c4CC(C)(C)C5)C3=O)c2CO)cc(Nc2ccncn2)c1=O — inhibition (5'-AMP-activated protein kinase catalytic subunit alpha-1 (PRKAA1, Homo sapiens, UniProt Q13131); enzyme activity; inhibitor; 1 µM): 1%
NC(=O)Cc1ccccc1 — inhibition (XDH; enzyme activity; inhibitor; absorbance; 200 µg/mL): 17.1%
CC[C@H](NC(=O)OCc1ccccc1)C(=O)N[C@H](C(=O)N[C@@H](Cc1ccccc1)C(=O)N(C)N(C#N)CCC(N)=O)C(C)(C)C — inhibition (CTSL; enzyme activity; inhibitor; 50 µM): 99%
C#Cc1n[nH]c2c(-c3cn([C@@H](C)c4ccccn4)c(=O)[nH]c3=O)cc(F)cc12 — inhibition (Phosphatidylinositol 4-kinase beta (PI4KB, Homo sapiens, UniProt Q9UBF8); enzyme activity; inhibitor; 0.1 µM): 9.3%
CN(C)C(=O)COC(=O)Cc1ccc(OC(=O)c2ccc(NC(=N)N)cc2)cc1 — inhibition (CTSL; enzyme activity; inhibitor; 10 µM): 2%
